In ChEMBL document CHEMBL5046302, “Identification and Evaluation of Brominated Carbazoles as a Novel Antibiotic Adjuvant Scaffold in MRSA” (2022):
≈ marks a conversion by molar mass, not a printed value.

Experiments:
Format in all cases: functional
Staphylococcus aureus [1] = test: Potentiation of oxacillin induced antibacterial activity against methicillin-resistant Staphylococcus aureus USA100 assessed as oxacillin MIC at 50 uM after 18 hrs by CLSI protocol based broth microdilution assay
Staphylococcus aureus [2] = test: Potentiation of cefoxitin induced antibacterial activity against methicillin-resistant Staphylococcus aureus COL assessed as fold change in cefoxitin MIC at 50 uM after 18 hrs by CLSI protocol based broth microdilution assay
Staphylococcus aureus [3] = test: Potentiation of ampicillin induced antibacterial activity against methicillin-resistant Staphylococcus aureus USA300 assessed as fold change in ampicillin MIC at 50 uM after 18 hrs by CLSI protocol based broth microdilution assay
Staphylococcus aureus [4] = test: Potentiation of ceftazidime induced antibacterial activity against methicillin-resistant Staphylococcus aureus USA300 assessed as fold change in ceftazidime MIC at 50 uM after 18 hrs by CLSI protocol based broth microdilution assay
Staphylococcus aureus [5] = test: Potentiation of oxacillin induced antibacterial activity against methicillin-resistant Staphylococcus aureus COL assessed as fold change in oxacillin MIC at 50 uM after 18 hrs by CLSI protocol based broth microdilution assay
Staphylococcus aureus [6] = test: Potentiation of oxacillin induced antibacterial activity against methicillin-resistant Staphylococcus aureus COL assessed as oxacillin MIC at 50 uM after 18 hrs by CLSI protocol based broth microdilution assay
Staphylococcus aureus [7] = test: Potentiation of ceftazidime induced antibacterial activity against methicillin-resistant Staphylococcus aureus ATCC 43300 assessed as fold change in ceftazidime MIC at 50 uM after 18 hrs by CLSI protocol based broth microdilution assay
Staphylococcus aureus [8] = test: Potentiation of oxacillin induced antibacterial activity against methicillin-resistant Staphylococcus aureus ATCC 43300 assessed as fold change in oxacillin MIC at 50 uM after 18 hrs by CLSI protocol based broth microdilution assay
Staphylococcus aureus [9] = test: Antibacterial activity against methicillin-resistant Staphylococcus aureus ATCC 43300 assessed as inhibition of bacterial growth after 18 hrs by CLSI protocol based broth microdilution assay
How it was run: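 Broth microdilution MIC of carbazole alone vs MRSA ATCC 43300, tested up to 200 μM.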

Staphylococcus aureus [10] = test: Potentiation of methicillin induced antibacterial activity against methicillin-resistant Staphylococcus aureus USA300 assessed as fold change in methicillin MIC at 50 uM after 18 hrs by CLSI protocol based broth microdilution assay
Staphylococcus aureus [11] = test: Potentiation of oxacillin induced antibacterial activity against methicillin-resistant Staphylococcus aureus ATCC 43300 assessed as oxacillin MIC at 50 uM after 18 hrs by CLSI protocol based broth microdilution assay
Staphylococcus aureus [12] = test: Potentiation of oxacillin induced antibacterial activity against methicillin-resistant Staphylococcus aureus USA300 assessed as fold change in oxacillin MIC at 50 uM after 18 hrs by CLSI protocol based broth microdilution assay
Staphylococcus aureus [13] = test: Potentiation of cefoxitin induced antibacterial activity against methicillin-resistant Staphylococcus aureus USA100 assessed as cefoxitin MIC at 50 uM after 18 hrs by CLSI protocol based broth microdilution assay
Staphylococcus aureus [14] = test: Potentiation of ceftazidime induced antibacterial activity against methicillin-resistant Staphylococcus aureus USA100 assessed as fold change in ceftazidime MIC at 50 uM after 18 hrs by CLSI protocol based broth microdilution assay
Staphylococcus aureus [15] = test: Potentiation of ampicillin induced antibacterial activity against methicillin-resistant Staphylococcus aureus COL assessed as fold change in ampicillin MIC at 50 uM after 18 hrs by CLSI protocol based broth microdilution assay
Staphylococcus aureus [16] = test: Potentiation of ampicillin induced antibacterial activity against methicillin-resistant Staphylococcus aureus ATCC 43300 assessed as fold change in ampicillin MIC at 50 uM after 18 hrs by CLSI protocol based broth microdilution assay
Staphylococcus aureus [17] = test: Potentiation of cefoxitin induced antibacterial activity against methicillin-resistant Staphylococcus aureus USA100 assessed as fold change in cefoxitin MIC at 50 uM after 18 hrs by CLSI protocol based broth microdilution assay
Staphylococcus aureus [18] = test: Potentiation of ampicillin induced antibacterial activity against methicillin-resistant Staphylococcus aureus USA300 assessed as ampicillin MIC at 50 uM after 18 hrs by CLSI protocol based broth microdilution assay
Staphylococcus aureus [19] = test: Potentiation of oxacillin induced antibacterial activity against methicillin-resistant Staphylococcus aureus USA300 assessed as oxacillin MIC at 50 uM after 18 hrs by CLSI protocol based broth microdilution assay
Staphylococcus aureus [20] = test: Potentiation of methicillin induced antibacterial activity against methicillin-resistant Staphylococcus aureus ATCC 43300 assessed as fold change in methicillin MIC at 50 uM after 18 hrs by CLSI protocol based broth microdilution assay
Staphylococcus aureus [21] = test: Potentiation of ceftazidime induced antibacterial activity against methicillin-resistant Staphylococcus aureus COL assessed as ceftazidime MIC at 50 uM after 18 hrs by CLSI protocol based broth microdilution assay
Staphylococcus aureus [22] = test: Potentiation of methicillin induced antibacterial activity against methicillin-resistant Staphylococcus aureus COL assessed as fold change in methicillin MIC at 50 uM after 18 hrs by CLSI protocol based broth microdilution assay
Staphylococcus aureus [23] = test: Potentiation of cefoxitin induced antibacterial activity against methicillin-resistant Staphylococcus aureus USA300 assessed as fold change in cefoxitin MIC at 50 uM after 18 hrs by CLSI protocol based broth microdilution assay
Staphylococcus aureus [24] = test: Potentiation of ceftazidime induced antibacterial activity against methicillin-resistant Staphylococcus aureus USA100 assessed as ceftazidime MIC at 50 uM after 18 hrs by CLSI protocol based broth microdilution assay
Staphylococcus aureus [25] = test: Potentiation of ceftazidime induced antibacterial activity against methicillin-resistant Staphylococcus aureus ATCC 43300 assessed as ceftazidime MIC at 50 uM after 18 hrs by CLSI protocol based broth microdilution assay
Staphylococcus aureus [26] = test: Potentiation of ampicillin induced antibacterial activity against methicillin-resistant Staphylococcus aureus ATCC 43300 assessed as ampicillin MIC at 50 uM after 18 hrs by CLSI protocol based broth microdilution assay
Staphylococcus aureus [27] = test: Potentiation of ceftazidime induced antibacterial activity against methicillin-resistant Staphylococcus aureus USA300 assessed as ceftazidime MIC at 50 uM after 18 hrs by CLSI protocol based broth microdilution assay
Staphylococcus aureus [28] = test: Potentiation of methicillin induced antibacterial activity against methicillin-resistant Staphylococcus aureus USA300 assessed as methicillin MIC at 50 uM after 18 hrs by CLSI protocol based broth microdilution assay
Staphylococcus aureus [29] = test: Potentiation of oxacillin induced antibacterial activity against methicillin-resistant Staphylococcus aureus USA 100 assessed as fold change in oxacillin MIC at 50 uM after 18 hrs by CLSI protocol based broth microdilution assay
Staphylococcus aureus [30] = test: Potentiation of ampicillin induced antibacterial activity against methicillin-resistant Staphylococcus aureus USA100 assessed as ampicillin MIC at 50 uM after 18 hrs by CLSI protocol based broth microdilution assay
Staphylococcus aureus [31] = test: Potentiation of methicillin induced antibacterial activity against methicillin-resistant Staphylococcus aureus USA100 assessed as methicillin MIC at 50 uM after 18 hrs by CLSI protocol based broth microdilution assay
Staphylococcus aureus [32] = test: Upregulation of pbp2 gene expression in methicillin-resistant Staphylococcus aureus ATCC 43300 assessed as fold change by RT-PCR method

Row | SMILES | MIC (Staphylococcus aureus [1]) [µg/mL] | fold change (FC) (Staphylococcus aureus [2]) | fold change (FC) (Staphylococcus aureus [3]) | fold change (FC) (Staphylococcus aureus [4]) | fold change (FC) (Staphylococcus aureus [5]) | MIC (Staphylococcus aureus [6]) [µg/mL] | fold change (FC) (Staphylococcus aureus [7]) | fold change (FC) (Staphylococcus aureus [8]) | MIC (Staphylococcus aureus [9]) [µM] | fold change (FC) (Staphylococcus aureus [10]) | MIC (Staphylococcus aureus [11]) [µg/mL] | fold change (FC) (Staphylococcus aureus [12]) | MIC (Staphylococcus aureus [13]) [µg/mL] | fold change (FC) (Staphylococcus aureus [14]) | fold change (FC) (Staphylococcus aureus [15]) | fold change (FC) (Staphylococcus aureus [16]) | fold change (FC) (Staphylococcus aureus [17]) | MIC (Staphylococcus aureus [18]) [µg/mL] | MIC (Staphylococcus aureus [19]) [µg/mL] | fold change (FC) (Staphylococcus aureus [20]) | further results
1 | Brc1ccc2[nH]c3ccc(Br)cc3c2c1 | 128 | 1 | 1 | 1 | 4 | 128 | 1 | 4 | > 200 | 4 | 8 | 2 | 64 | 4 | 2 | 1 | 2 | 8 | 16 | 1 | MIC (Staphylococcus aureus [21]): 1020 µg/mL; fold change (FC) (Staphylococcus aureus [22]): 1; fold change (FC) (Staphylococcus aureus [23]): 1; MIC (Staphylococcus aureus [24]): 256 µg/mL; MIC (Staphylococcus aureus [25]): 128 µg/mL; MIC (Staphylococcus aureus [26]): 16 µg/mL; MIC (Staphylococcus aureus [27]): 256 µg/mL; MIC (Staphylococcus aureus [28]): 8 µg/mL; fold change (FC) (Staphylococcus aureus [29]): 4; MIC (Staphylococcus aureus [30]): 32 µg/mL; MIC (Staphylococcus aureus [31]): 32 µg/mL
2 | Brc1cccc2[nH]c3ccccc3c12 | – | – | – | – | – | – | – | – | 100 (≈ 24.6 µg/mL) | – | – | – | – | – | – | – | – | – | – | – | fold change (FC) (Staphylococcus aureus [32]): 2
3 | Brc1cccc2c1[nH]c1ccccc12 | 0.5 | 1 | 1 | 1 | 1 | 512 | 2 | 8 | > 200 | 4 | 4 | 4 | 16 | 2 | 2 | 8 | 16 | 8 | 16 | 1 | fold change (FC) (Staphylococcus aureus [32]): 2; MIC (Staphylococcus aureus [21]): 1020 µg/mL; fold change (FC) (Staphylococcus aureus [22]): 1; fold change (FC) (Staphylococcus aureus [23]): 2; MIC (Staphylococcus aureus [24]): 256 µg/mL; MIC (Staphylococcus aureus [25]): 64 µg/mL; MIC (Staphylococcus aureus [26]): 4 µg/mL; MIC (Staphylococcus aureus [27]): 256 µg/mL; MIC (Staphylococcus aureus [28]): 8 µg/mL; fold change (FC) (Staphylococcus aureus [29]): 512; MIC (Staphylococcus aureus [30]): 8 µg/mL; MIC (Staphylococcus aureus [31]): 8 µg/mL
